In publication PMC4130904 (The Prostate, 2014):
Values joined by “and” are separate entries in the source; they are usually repeats but may differ in a detail not shown here. Equal values may be shown once. Non-standard residues stand in square brackets, D forms with d. Residues, ends and D or L forms follow the SMILES beside them. No end group written: not given here. *: point of attachment. X1 = C/C=C(/C)C(=O)O[C@H]1C(C)=C2[C@H]([C@@H]1OC(=O)CCCCCCC)[C@@](C)(OC(C)=O)C[C@H](OC(=O)CCCCCCCCCCCN*)[C@@]1(O)[C@H]2OC(=O)[C@@]1(C)O; A12ADT = thapsigargin analog A12ADT

Key:
[1] = Hydrolysis of prodrugs in mouse plasma ex vivo; type: in vitro ADME; settings: 100 µM prodrug, 37°C, 24 hrs
Procedure, shortened: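 Plasma was taken by intra-cardiac puncture from fully anesthetized mice. Prodrugs were added at 100 µM final and incubated at 37°C for 24 hrs with shaking. Active drug (A-, S-, E-12ADT) was measured by LCMS at 0 and 24hrs.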

[2] = Plasma pharmacokinetics of prodrugs and active drug after IV dosing; type: in vivo, mouse
Procedure, shortened: (§1)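 Mice were dosed IV and bled by cardiac puncture under anesthesia to give heparinized plasma; naive-mouse plasma served as control, and tissues and tumors were harvested. Samples were deproteinated in acetonitrile with 0.1% FA, with L12ADT at 1 µM as internal standard. Calibration standards ran 100pM–100 µM. Samples were analysed by reversed-phase LCMS (positive-mode MRM). Terminal t1/2 came from the terminal slope of log-linear concentration–time plots.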

[3] = Tumor pharmacokinetics of prodrug activation in MCF-7 xenografts; type: in vivo, mouse
Procedure, shortened: as §1

[4] = tested on: LNCaP human prostate cancer xenografts; test: LNCaP xenograft efficacy study, comparison to docetaxel; type: in vivo, mouse; settings: prodrug 10 nmoles IV days 0, 1, 2; docetaxel 12 mg/kg/dose IV days 0, 3, 6
Procedure, shortened: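 Six-week-old male nude mice (n = 10/group) received subcutaneous rear-flank injections of LNCaP cells at 2.0 × 10⁶ per 100 µL of 60% Matrigel in HBSS. Prodrug was given IV at 6.8 mg/kg/dose (10 nmoles) on days 0, 1, 2. Docetaxel was given IV at 12 mg/kg/dose […] on days 0, 3, 6 for one cycle. Tumor volume (0.5236 × L × W × H) was measured weekly by calipers, and body weight was tracked.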

[5] = Body weight loss in treated LNCaP xenograft-bearing mice; type: in vivo, mouse
[6] = cited from earlier work
FAP = target: T1, FAP (Homo sapiens, UniProt Q12884); test: FAP-mediated hydrolysis of prodrugs ex vivo; type: biochemical
T1 sequence (Q12884 26-760 limits assumed): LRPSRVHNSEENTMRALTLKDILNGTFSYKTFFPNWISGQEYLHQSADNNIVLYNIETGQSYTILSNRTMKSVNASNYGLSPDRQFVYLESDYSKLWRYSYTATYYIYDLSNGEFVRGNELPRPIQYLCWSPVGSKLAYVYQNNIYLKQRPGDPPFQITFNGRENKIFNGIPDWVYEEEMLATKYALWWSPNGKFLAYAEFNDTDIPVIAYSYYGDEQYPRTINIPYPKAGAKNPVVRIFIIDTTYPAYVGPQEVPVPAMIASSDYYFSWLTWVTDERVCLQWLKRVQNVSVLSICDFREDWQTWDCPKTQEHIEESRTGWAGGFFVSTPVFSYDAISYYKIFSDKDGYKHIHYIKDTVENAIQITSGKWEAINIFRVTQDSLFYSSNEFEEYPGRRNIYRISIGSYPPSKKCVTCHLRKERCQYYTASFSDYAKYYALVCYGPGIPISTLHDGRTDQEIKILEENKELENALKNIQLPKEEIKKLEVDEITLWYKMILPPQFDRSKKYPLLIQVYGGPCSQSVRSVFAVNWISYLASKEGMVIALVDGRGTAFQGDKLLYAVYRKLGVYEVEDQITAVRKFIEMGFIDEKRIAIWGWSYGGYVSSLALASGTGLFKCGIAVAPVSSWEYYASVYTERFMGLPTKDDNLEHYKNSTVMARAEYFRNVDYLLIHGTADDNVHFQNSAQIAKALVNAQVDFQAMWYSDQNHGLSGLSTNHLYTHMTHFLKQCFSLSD
Procedure, shortened: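 Recombinant FAP was expressed in Schneider's S2 cells and purified from the culture supernatant. Prodrugs at […] were held in FAP buffer (100mM NaCl, 100mM Tris, pH 7.8) with 10% DMSO, with or without 200nM FAP, at 37°C for 24hrs with shaking. Active drug (A-, S-, E-12ADT) was measured by LCMS at 0, 4 and 24hrs.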

Compound: C/C=C(/C)C(=O)O[C@H]1C(C)=C2[C@H]([C@@H]1OC(=O)CCCCCCC)[C@@](C)(OC(C)=O)C[C@H](OC(=O)CCCCCCCCCCCNC(=O)[C@H](CO)NC(=O)[C@H]1CCCN1C(=O)CNC(=O)[C@@H](NC(=O)[C@H](CCC(=O)O)NC(=O)CNC(=O)[C@H](CCCNC(=N)N)NC(=O)[C@@H](N)CCC(=O)O)[C@@H](C)O)[C@@]1(O)[C@H]2OC(=O)[C@@]1(C)O [ERGETGp-S12ADT] (H-ERGETG[dP]S-X1; N-terminus assumed)
- active drug generation in mouse plasma ex vivo [1]: no active drug generated
- 12ADT levels in mouse plasma as part of total administered dose ([2]; in vivo after IV dosing): < 0.01%
- Cmax ([2]; mouse, plasma, iv): 35 to 40 µM
- Tmax ([2]; mouse, plasma, iv): ≤ 1 h
- half-life ([2]; mouse, plasma, iv, half-life (t1/2) in mouse plasma, full-length prodrug, single IV dose): 4 to 5 h
- clearance from circulation ([2]; single IV dose): almost entirely cleared from circulation by 24 hrs
- active species detectable in tumors [3]: only 12ADT is detectable
- total active drug concentration in tumor, fold lower than from ERGETGP-S12ADT [3]: ~ 7 fold

Compound: CC(=O)O[C@@]12CO[C@@H]1C[C@H](O)[C@@]1(C)C(=O)[C@H](O)C3=C(C)[C@@H](OC(=O)[C@H](O)[C@@H](NC(=O)OC(C)(C)C)c4ccccc4)C[C@@](O)([C@@H](OC(=O)c4ccccc4)[C@H]21)C3(C)C [docetaxel]
- anti-tumor effect against LNCaP xenografts [4]: comparable anti-tumor effect
- recovery of body weight ([5]; over the course of the experiment): did not recover
- total body weight lost following therapy ([5]; prodrug IV days 0, 1, 2, docetaxel IV days 0, 3, 6): ~ 30% and 30%

Compound: C/C=C(/C)C(=O)O[C@H]1C(C)=C2[C@H]([C@@H]1OC(=O)CCCCCCC)[C@@](C)(OC(C)=O)C[C@H](OC(=O)CCC)[C@@]1(O)[C@H]2OC(=O)[C@@]1(C)O [TG, Thapsigargin]
- therapeutic benefit at the maximally-tolerated dose (MTD) [6]: no therapeutic benefit

Compound: ASGPAGP-A12ADT: FAP-activated prodrug: peptide ASGPAGP coupled to thapsigargin analog A12ADT
- active drug (S- or A12ADT) released in the presence of FAP (FAP; 200nM FAP, FAP buffer pH 7.8, 37°C, up to 24hrs, LCMS): 2 µM
- stability in the absence of FAP (FAP; FAP buffer without FAP, data not shown): completely stable
